This passage reports T/C, LTS and IC50 results from ChEMBL document CHEMBL1125276 (J Med Chem, 1991).

Experiment [1] deals with P388. Briefly: Compound was tested for T/C range at optimal dose of 8.00 mg/kg for antitumor activity against P388 leukemia cells in mice. In kind it is functional, Mus musculus.
In experiment [2] the test system is P388. Briefly: Long-term survivors (LTS) for 60 days at optimal dose of 8.00 mg/kg for antitumor activity against P388 leukemia cells in 5 mice. In kind it is functional, Mus musculus.
In the next experiment the test system is L1210. Briefly: Tested for the inhibition of L1210 cell proliferation. In kind it is functional, cell-based. The note with it: Mus musculus. The method in brief: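 L1210 cells were grown in RPMI 1640 with 10% FCS, 2 mM L-glutamine and 10 mM HEPES (pH 7.4). Exponential-phase cells (10^5 cells/mL) were exposed for 24 h to 5 drug concentrations in triplicate, then pulsed 3 h with 0.5 µCi/mL [3H]thymidine. Cells were harvested onto filters and counted. IC50 is 50% inhibition of incorporation versus untreated cells, given as the mean of 2–5 independent experiments.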

The test system of experiment [3] is P388. Briefly: Long-term survivors (LTS) for 60 days at optimal dose of 1.5 mg/kg for antitumor activity against P388 leukemia cells in 6 mice. In kind it is functional, Mus musculus.
The test system of experiment [4] is P388. Briefly: Compound was tested for T/C range at optimal dose of 1.5 mg/kg for antitumor activity against P388 leukemia cells in mice. In kind it is functional, Mus musculus.
Experiment [5] deals with P388. Briefly: Long-term survivors (LTS) for 60 days at optimal dose of 0.25 mg/kg for antitumor activity against P388 leukemia cells in 6 mice. In kind it is functional, Mus musculus.
The target of a further experiment is Tubulin. Briefly: The compound tested for the inhibition of tubulin polymerization. In kind it is functional. The method in brief: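 Tubulin was partially purified from dog brain by polymerization/depolymerization cycles and used at 0.5 mg/mL. Compounds were added in DMSO (10 µL per 500 µL reaction) at 10^-6 to 10^-9 M, with DMSO-only controls. Polymerization was followed by turbidity at 350 nm. Rates from two separate experiments were plotted against concentration, and IC50 was read graphically.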

Experiment [6] concerns P388. Briefly: Compound was tested for T/C range at optimal dose of 0.25 mg/kg for antitumor activity against P388 leukemia cells in mice. In kind it is functional, Mus musculus.

As to `CCOP(=O)(OCC)[C@H](Cc1ccccc1)NC(=O)[C@@]1(O)[C@H](O)[C@]2(CC)C=CCN3CC[C@@]4(c5cc([C@@]6(C(=O)OC)C[C@@H]7CN(CCc8c6[nH]c6ccccc86)C[C@](O)(CC)C7)c(OC)cc5N(C)[C@@H]14)[C@@H]32`, in the experiment with P388 [1], the T/C (as a rule, the ratio of treated to control) worked out at 229%. The compound further yielded an LTS in the experiment with P388 [2] of 0. In addition, the midpoint of inhibition in the experiment with L1210, the IC50, lay at 9.64 nM.

Turning to `CCOP(=O)(OCC)C(CC(C)C)NC(=O)[C@@]1(O)[C@H](O)[C@]2(CC)C=CCN3CC[C@@]4(c5cc([C@@]6(C(=O)OC)C[C@@H]7CN(CCc8c6[nH]c6ccccc86)C[C@](O)(CC)C7)c(OC)cc5N(C)[C@@H]14)[C@@H]32` (mixture of isomers), the LTS in the experiment on P388 [3] was determined as 1. For the same compound, inhibition in the experiment with L1210 was half-maximal at 3.13 nM (IC50). This compound showed a T/C with P388 [4] of 261%.

Compound `CCOP(=O)(OCC)[C@H](C)NC(=O)[C@@]1(O)[C@H](O)[C@]2(CC)C=CCN3CC[C@@]4(c5cc([C@@]6(C(=O)OC)C[C@@H]7CN(CCc8c6[nH]c6ccccc86)C[C@](O)(CC)C7)c(OC)cc5N(C)[C@@H]14)[C@@H]32` returned an LTS in the experiment with P388 [5] of 2. In addition, the figures for the IC50 in the experiment on L1210 and on Tubulin were 0.4 nM and 200 nM, respectively. The compound further registered a T/C with P388 [6] of 342%.
